Reference: publication PMC9078286 (RSC Advances, 2018)

Type: in vivo, Sprague-Dawley rats
Settings: for T max / half-life: Normal rats, oral Gandi capsule 80 mg kg^-1, plasma, n = 6, mean ± SD; for concentration at 2 h / half-life: male, Sprague-Dawley, rat, plasma, po; for concentration at 2 h: 80 mg kg^-1 Gandi capsule; for half-life: 80 mg/kg, T 1/2 z
In short: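 Diabetes was induced by a single ip STZ dose of 45 mg kg−1 in citrate buffer (0.1 mol L−1, pH 4.5), with blood glucose >16.7 mmol L−1 after 1 week; rats were dosed on day 10. Rats were fasted 12 h, then given capsule contents in 0.3% CMC-Na orally; n = 6/group. Plasma was sampled 0–48 h, precipitated with IS in methanol and analysed by positive-ion LC-MS/MS; results are mean ± SD, compared by t-test.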

T max | concentration at 2 h | half-life | Time after oral administration in which the compound can be detected in plasma (oral Gandi capsule, rat plasma, quick elimination phase) | Compound
1.50 ± 1.40 h | 723 ng/mL | 9.45 ± 2.87 h |  | O=C(O)[C@H]1O[C@@H](Oc2cc3oc(-c4ccccc4)cc(=O)c3c(O)c2O)[C@H](O)[C@@H](O)[C@@H]1O [Baicalin, baicalin]
1.25 ± 0.35 h | 42.6 ng/mL | 0.46 ± 0.38 h | ≤ 2.5 h | COC(=O)C1=CO[C@@H](O[C@@H]2O[C@H](CO)[C@@H](O)[C@H](O)[C@H]2O)[C@@H]2[C@@H](C)[C@@H](O)C[C@H]12 [Loganin, loganin]
 | 54.9 ng/mL | 1.52 ± 0.25 h |  | COc1c(O)cc(O)c2c(=O)cc(-c3ccccc3)oc12 [Wogonin, wogonin]
